Source: PubChem (several laboratories)
CRFBP-R2 agonist: agonists of human CRF-binding protein/CRF-R2 receptor complex. HEK293 CRF-R2/CRF-BP, calcium dye fluorescence (FLIPR); percent of saturating CRF peptide response. activation, % at 13.2 µM. 0.46% of 350,000 active. AID 588473;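 active = activation of at least 50%, plus an integration ratio under a set limit after plate pattern correction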
Tn7 DDE FP: DD(E)-Tn7 binding inhibition, primary FP screen. inhibition, % at 8.3 µM. FP displacement of FITC-Tn7 peptide from fibrin DD(E); 0% = median of compound wells per plate. P02675. AID 720508. 0.13% of 370,000 active;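 active = inhibition above the mean of compounds falling within the control limits plus 3 SD of them, cut at about 14% in these data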
Target sequence (P02675 whole entry, looked up): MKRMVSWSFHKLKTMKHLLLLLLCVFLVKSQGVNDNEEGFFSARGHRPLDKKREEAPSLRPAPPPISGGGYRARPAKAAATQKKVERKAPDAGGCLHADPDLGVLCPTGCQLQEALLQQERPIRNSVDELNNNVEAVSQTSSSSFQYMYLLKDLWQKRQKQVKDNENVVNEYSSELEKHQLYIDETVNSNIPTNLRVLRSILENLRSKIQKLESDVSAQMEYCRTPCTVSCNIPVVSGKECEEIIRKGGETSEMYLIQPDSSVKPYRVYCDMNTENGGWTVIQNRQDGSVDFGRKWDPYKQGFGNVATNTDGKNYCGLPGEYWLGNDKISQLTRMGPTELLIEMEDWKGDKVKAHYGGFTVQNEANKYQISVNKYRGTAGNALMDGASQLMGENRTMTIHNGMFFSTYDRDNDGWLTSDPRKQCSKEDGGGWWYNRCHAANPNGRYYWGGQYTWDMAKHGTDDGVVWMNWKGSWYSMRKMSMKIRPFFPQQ
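Test system – human fibrin DD(E) · Times – 10 min preincubation, 3 h with tracer, room temperature · Detection – fluorescence polarization of the labelled Tn7 tracer · Measure – percent inhibition normalized to high-control wells · Benchmarks – high control wells with 10 µM unlabelled Aha-Tn7 peptide (full inhibition) · Repeats – singlicate testing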
CRFBP-R2 block: antagonists of CRF-binding protein/CRF-R2 receptor complex; 0.59% of 350,000 active; inhibition, % at 11.8 µM; HEK293 CRF-R2/CRF-BP, CRF-induced calcium fluorescence;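 active = inhibition of the ligand-induced calcium signal above about 50% at the single tested concentration, limit read from the data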
DDE Tn6 FP inh: inhibitors of Tn6 peptide binding to human fibrin DD(E); Fibrin DD(E) TRITC-Tn6 fluorescence polarization displacement; 0.21% of 370,000 active; AID 720509; inhibition, % at 8.3 µM; P02675;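 active = inhibition above a per-campaign cutoff: mean of compounds within control limits plus 3 SD, cut at about 15% in these data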
Hits are given with their value; . = inactive; / = not tested or not shown. Sampled rows, rich in hits. Any-hit rate of the full collection: about 1.3%.

SMILES	CRFBP-R2 agonist	Tn7 DDE FP	CRFBP-R2 block	DDE Tn6 FP inh
O=S1(=O)N=C(N(CCO)/N=C/c2ccc(Cl)cc2)c2ccccc21	.	.	.	.
Cc1noc(C)c1S(=O)(=O)N1CCC(C(=O)N2CCN(c3ccc(F)cc3)CC2)CC1	.	/	60	/
CCOC(=O)c1ccc(NCn2c(=O)oc3ccccc32)cc1	62	.	.	.
Cc1ccc(CNC(=O)c2cccc3c2C(=O)c2ccc(N4CCOCC4)cc2S3(=O)=O)cc1	.	.	.	.
CNC(=O)Nc1ccc(Cn2cc(C(F)(F)F)ccc2=O)cc1	.	.	.	.
O=[N+]([O-])c1ccc(N2N=C(c3ccco3)CC2c2ccccc2)cc1 (stereo not given)	51	.	.	.
N#CCSc1nc2sccc2c(=O)n1-c1ccccc1	.	.	74	.
CCN1CCN(C(=O)C2=CC(c3ccc(OC)cc3)=NS(=O)(=O)N2C)CC1	.	.	63	.
CN(CC1CCOCC1)C(=O)CC1C(=O)NCCN1Cc1ccc(Cl)c(F)c1 (stereo not given)	.	.	79	.
Cc1ccc(S(=O)(=O)N2CCCCC2)cc1C(=O)NCCc1ccccc1	.	.	.	.
OC(C#CCN1CCCCCC1)(c1ccccc1)c1cccnc1 (stereo not given)	.	.	117	.
CCCS(=O)(=O)N1CCCC(C(=O)NCCCN(CC)c2cccc(C)c2)C1 (stereo not given)	.	.	94	.
COC(=O)C[C@H]1CC[C@@H]2[C@H](COc3ccc(NC(=O)c4ccccc4OC)cc3C(=O)N2C)O1	/	.	/	.
O=c1c(/C=N/Nc2ccccc2)c(Sc2nnnn2-c2ccccc2)nc2ccccn12	98.7	.	.	.
CC(COc1cc(F)cc(C#N)c1)CN1CCC(C(O)(c2ccccc2)c2ccccc2)CC1 (stereo not given)	/	.	/	.
Cc1cc(C(C#N)c2ccc(Cl)cc2)c(Cl)cc1NC(=O)c1cc(I)cc(I)c1O (stereo not given)	.	.	58	.
NC(=S)NNC(=O)C12CC3CC(CC(C3)C1)C2	125	.	.	.
CCOC(=O)N1CCN(S(=O)(=O)c2ccc(C)c(C)c2C)CC1	.	.	93.8	.
COC(=O)c1ccc(Cn2c(C)c(C(=O)NCc3ccc(Cl)c(Cl)c3)sc2=O)o1	/	.	/	.
O=c1c2ccccc2sc2ccc(NCCCN3CCOCC3)cc12	102	.	.	.
COC(=O)[C@]12C[C@H](CC(=O)NCc3ccccc3)C(=O)N(Cc3cccc4ccccc34)C1=C[C@H](C(C)C)O[C@@H]2C1CC1	/	.	/	.
Cc1nc2nc(SCC(=O)c3cccc([N+](=O)[O-])c3)[nH]c2cc1Br	.	.	67.1	.
O=C1C[C@H](C(=O)Nc2ccc(Cl)cc2)[C@@H](c2ccccc2)O1	/	.	/	.
Cc1ccc(C)c(S(=O)(=O)C(C#N)c2nc3ccccc3nc2N2CCCC2)c1 (stereo not given)	.	.	.	.
O=C(NCc1ccccc1Cl)O[C@H]1CC[C@@]23CCCN2C(=O)CCC[C@H]3C1	/	.	/	.
SMILES	CRFBP-R2 agonist	Tn7 DDE FP	CRFBP-R2 block	DDE Tn6 FP inh
O=[N+]([O-])c1cccc(S(=O)(=O)Nc2nc3ccccc3nc2Nc2cccc(S(=O)(=O)N3CCCCC3)c2)c1	.	.	90	.
Cc1ccccc1Oc1cc(-n2ncc(Cl)c(Cl)c2=O)ncn1	.	.	65	.
COC(=O)[C@]12C[C@H](CC(=O)NCC3CCCCC3)C(=O)N(CCc3ccc(OC)c(OC)c3)C1=C[C@H](COCc1ccccc1)O[C@@H]2C	/	.	/	.
CC(C)(N[C@@H](Cc1c[nH]c2ccccc12)C(=O)NCC(c1ccccc1)c1ccccc1)C(=O)NC1CCCCC1	/	.	/	.
CCOC(=O)C1CCCN(c2ncnc3c2cnn3-c2ccc(OC)cc2)C1 (stereo not given)	.	.	.	.
Cc1cc(C)c2c(N)c(C(=O)Nc3nccs3)sc2n1	.	.	.	.
O=S(=O)(NC(=S)NC1CCCCC1)c1ccc(Br)cc1	.	.	56	.
CCOC(=O)[C@@]12CCC3=C1N(CCC3)C(=O)[C@H](CC(=O)NCCc1ccccc1OC)C2	/	.	/	.
Clc1ccccc1OCc1nnc(-c2ccccc2Br)o1	.	.	.	.
CCOC(=O)C1C(=O)C=C(/C=C/c2ccc(N(C)C)cc2)CC1c1ccccc1 (stereo not given)	292	.	.	.
Cc1nnsc1-c1onc(C)c1C(=O)O/N=C/c1ccc(Cl)cc1	.	.	124.7	.
N#CC(c1nc2ccccc2nc1N1CCCC1)S(=O)(=O)c1ccccc1 (stereo not given)	.	.	.	.
O=C(CSC1CCc2ccccc21)NNC(=O)Nc1ccc(Cl)cc1 (stereo not given)	/	.	/	.
COC(=O)NNC(=O)C12CC3CC(CC(C3)C1)C2	.	.	.	.
COC(=O)[C@]12C[C@H](CC(=O)NCCCCc3ccccc3)C(=O)N(Cc3cccc4ccccc34)C1=C[C@H](C(C)C)O[C@@H]2C1CC1	/	.	/	.
COC(=O)[C@]12C[C@H](CC(=O)NCCC(C)C)C(=O)N(Cc3ccco3)C1=C[C@H](C(C)C)O[C@@H]2C1CC1	/	.	/	.
COc1ccc(C2C(C(=O)c3cccs3)=C(O)C(=O)N2c2nncs2)cc1 (stereo not given)	265	.	.	.
COc1ccc(/C=C2\Oc3cc(OC(=O)N4CCOCC4)ccc3C2=O)cc1	.	.	.	.
CCOc1ccc(N(CC(=O)NCC2CCCO2)C(=O)CCC(=O)Nc2nccs2)cc1 (stereo not given)	.	.	52	.
CCCCOc1ccc(N(CC(=O)NCC2CCCO2)C(=O)CCC(=O)Nc2nccs2)cc1 (stereo not given)	.	.	.	.
CCN(CC)S(=O)(=O)c1ccc(Cl)c(NC(=O)c2cc(Cl)cc(Cl)c2)c1	.	.	53	.
CC1=CC(C)(C)N2C(=O)C3(C(C#N)=C(N)Oc4cc(O)ccc43)c3c(C)c(C)cc1c32 (stereo not given)	.	/	66.4	/
COc1ccc(C(=O)C2(C(=O)NC3CCCC3)CC(c3ccccc3C(F)(F)F)=NO2)cc1 (stereo not given)	/	.	/	.
COc1ccc(-n2c(SCC(=O)NN=Cc3c(O)ccc4ccccc34)nnc2-c2ccc(C(C)(C)C)cc2)cc1	/	.	/	.
Cc1cc(/C=C2\NC(=S)N(C)C2=O)ccc1N1CCCC1	282.6	.	.	.
SMILES	CRFBP-R2 agonist	Tn7 DDE FP	CRFBP-R2 block	DDE Tn6 FP inh
CCOC(=O)c1sc(NC(=S)NC(=O)c2cccc(OC)c2)nc1C	58	.	.	.
Cc1ccc(CNC(=O)c2cccc3c2C(=O)c2ccc(N4CCCCC4)cc2S3(=O)=O)cc1	57	.	.	.
CCOC(=O)CSc1nc2sc3c(c2c(=O)n1-c1ccccc1)CCN(C(C)C)C3	.	.	.	19
Cc1ccc(NC(=O)CCn2cc(C(F)(F)F)ccc2=O)cc1	.	.	122	.
COC(=O)C1CN(CC(C)C)CCS(=O)(=O)N1Cc1cccc(Cl)c1 (stereo not given)	/	.	/	.
CC1CCN(c2ccc3c(c2)S(=O)(=O)c2cccc(C(=O)NC4CC4)c2C3=O)CC1	.	.	.	.
O=C(NNS(=O)(=O)c1ccc2ccccc2c1)NC1CCCCC1	.	.	.	.
CN1CCN(Cc2c(O)ccc3cc(-c4ccccn4)c(=O)oc23)CC1	63.2	.	.	.
O=C1C(=O)N(Cc2ccc(-c3ccc(Cl)nc3)cc2)c2ccc(OC(F)(F)F)cc21	/	.	/	.
O=[N+]([O-])c1cccc(COc2ccc(CN3CCOCC3)cc2)c1	.	.	81.7	.
